CHO parental Ca: ATP-evoked calcium signal inhibitors, parental CHO, primary screen, counter-screen for OX1R antagonist project, cell-based, fluorescence, Fluo-8 calcium dye; parental CHO-K1, ATP-induced calcium, Fluo-8 fluorescence; inhibition, % at 5.6 µM; 330,000 tested, 0.63% active;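 active means inhibition above that plate's mean sample inhibition plus 3 SD, cut at about 26% in these data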
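Assay system – parental CHO cells · Reagent – ATP stimulus · Detection – intracellular calcium via Fluo-8 no-wash fluorescent dye · Evaluation – percent inhibition of ATP-evoked calcium rise, normalized to controls · Controls – ATP wells versus no-ATP DMSO wells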
TAAR1 antagonist: human TAAR1 antagonists, primary screen, Fluo-8 calcium fluorescence, CHO RD-HGA16 cells; Trace amine-associated receptor 1 (Homo sapiens), Q96RJ0; inhibition, % at 3 µM; antagonist; 360,000 tested, 1.5% active;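 active means inhibition above a per-plate cutoff, the mean inhibition of test compounds on that plate plus 3 SD, cut at about 49% in these data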
Target sequence (Q96RJ0 whole entry, looked up): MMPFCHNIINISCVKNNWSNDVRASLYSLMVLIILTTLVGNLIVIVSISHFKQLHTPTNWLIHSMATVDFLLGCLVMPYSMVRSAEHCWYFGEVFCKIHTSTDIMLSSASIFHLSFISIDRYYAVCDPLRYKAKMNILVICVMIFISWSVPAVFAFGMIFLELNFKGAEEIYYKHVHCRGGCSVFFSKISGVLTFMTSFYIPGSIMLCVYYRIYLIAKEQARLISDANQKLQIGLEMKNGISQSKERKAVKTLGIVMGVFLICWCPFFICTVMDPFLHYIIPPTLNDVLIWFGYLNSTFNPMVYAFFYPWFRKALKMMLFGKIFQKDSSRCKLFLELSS
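System: CHO RD-HGA16 cells bearing hTAAR1. Reagent: EC80 β-phenethylamine stimulus. Schedule: seeding 17-24 h prior, 75-min 37 °C, 30-min RT dye loading. Signal: Fluo-8 intracellular calcium dye fluorescence, real-time kinetic reads. Read-out: % inhibition from peak post-agonist over basal fluorescence ratio. Benchmarks: vehicle wells and EC80 agonist wells. Replicates: n of 1.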
OX1R antag-1: antagonists of human orexin 1 receptor (OX1R); OX1R-expressing cells, FRET antagonist read-out; 330,000 tested, 1.8% active; inhibition, % at 6.6 µM; in the data active means inhibition mostly above about 38%, no sharp cut-off; inactive means mostly below about 40%
GPR7 antagonist: GPR7 receptor antagonists, primary screen, cell-based, fluorescence, single concentration | Neuropeptides B/W receptor type 1 (Homo sapiens), P48145 | GPR7-expressing cells, fluorescence antagonist assay | inhibition, % at 4.4 µM | 290,000 tested, 1.1% active; in the data active means inhibition above about 16%, passing the limit was not always enough;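 further: cells stimulated with the agonist NPW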
Target sequence (P48145 whole entry, looked up): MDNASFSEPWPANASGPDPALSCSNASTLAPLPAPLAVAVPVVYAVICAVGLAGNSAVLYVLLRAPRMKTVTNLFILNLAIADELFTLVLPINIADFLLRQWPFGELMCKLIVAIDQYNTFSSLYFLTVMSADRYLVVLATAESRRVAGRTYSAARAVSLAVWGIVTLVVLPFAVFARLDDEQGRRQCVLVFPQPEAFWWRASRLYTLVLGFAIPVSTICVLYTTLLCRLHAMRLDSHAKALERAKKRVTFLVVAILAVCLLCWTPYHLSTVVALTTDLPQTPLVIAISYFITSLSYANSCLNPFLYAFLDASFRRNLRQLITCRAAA
OX1R antag-2: OX1R (HCRTR1) antagonists, primary screen, fluorescence, CHO/OX1R cells, Fluo-8 calcium, orexin A; Fluo-8 calcium fluorescence; inhibition, % at 5 µM; 330,000 tested, 0.43% active; AID 434989, 2010;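 active means inhibition above its plate's threshold, mean inhibition of all tested compounds on the plate plus 3 SD, cut at about 37% in these data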
TAAR1 agonist: human TAAR1 agonists, primary screen, Fluo-8 calcium fluorescence, CHO RD-HGA16 cells; Trace amine-associated receptor 1 (Homo sapiens), Q96RJ0; vehicle wells 0%, saturating PEA agonist 100%; activation, % at 3 µM; 360,000 tested, 0.99% active;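 active means activation above the mean activation of all test compounds in the run plus 3 SD, cut at about 38% in these data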
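System: CHO RD-HGA16 cells carrying human TAAR1 plus Gα16; Incubation: 17-24 h seeding, 75 min 37 °C dye, 30 min RT; Measured by: Fluo-8 fluorescence, 5 s baseline then 140 s kinetic read; Control set: DMSO and PEA EC100; Replication: single well for each compound.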
nonsel antag count: nonselective antagonists in TAAR1 counter-screen cells, counter-screen for hTAAR1 antagonist project, cell-based, fluorescence, calcium; shares compounds with TAAR1 antagonist; counterscreen cell line, antagonist mode; inhibition, % at 3 µM; 2,400 tested, 77% active; AID 651780, 2012; in the data active means inhibition above about 22%;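 further: CHO-Ga16 host cells stimulated with ATP at an EC80 level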
TAAR1 antag conf: human TAAR1 antagonists, retest of hits, confirmation, cell-based, fluorescence. shares compounds with TAAR1 antagonist. TAAR1-expressing cells, fluorescence antagonist read-out. inhibition, % at 3 µM. 2,400 tested, 40% active. AID 651785, 2012; in the data active means inhibition above about 49%;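 further: CHO-Ga16 host cells challenged with agonist PEA near its EC80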
Ga16 ag counter: calcium activation in Ga16-expressing cells, counter-screen for TAAR1 antagonist project, cell-based, fluorescence; shares compounds with TAAR1 antagonist; agonist counterscreen; activation, % at 3 µM; 2,400 tested, 18% active; in the data active means activation above about 12%
TAAR1 ag counter: TAAR1 activation by candidate antagonists – cell-based, fluorescence, counter-screen for TAAR1 antagonist project | shares compounds with TAAR1 antagonist | hTAAR1 cell line, agonist mode | activation, % at 3 µM | 2,400 tested, 2% active; in the data active means activation above about 37%;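 further: CHO cells stably expressing TAAR1 with calcium dye readout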
A number is an active result; - = inactive; . = not tested or not shown; ! = not active in a repeat. This is a sample that favours compounds with a hit; in the whole collection about 4.5% have one here.

SMILES	CHO parental Ca	TAAR1 antagonist	OX1R antag-1	GPR7 antagonist	OX1R antag-2	TAAR1 agonist	nonsel antag count	TAAR1 antag conf	Ga16 ag counter	TAAR1 ag counter
CC1(c2ccccc2)NC(=O)N(CC(=O)Nc2cccc(/C=C/c3ccccn3)c2)C1=O (stereo not drawn)	-	49.5	-	.	-	-	-	-	-	-
O=C(/C=C(\Nc1cc(Cl)c(Cl)c(Cl)c1)c1ccccc1)c1ccccc1	.	-	.	.	.	-	.	.	.	.
O=C(OCn1ncc(Cl)c(Cl)c1=O)c1ccc(C(F)(F)F)cc1	.	66	.	-	.	-	35	-	-	-
Cc1cc(NC(=O)c2ccc3c(c2)OCCO3)ccc1NC(=O)c1cc2ccccc2o1	-	85	-	-	-	-	38	73	-	-
O=C(NCc1ccc(N2CCCC2=O)cc1)c1cc(COc2c(F)cccc2F)on1	-	-	-	-	-	-	.	.	.	.
[O-][N+](=Cc1c(Cl)cccc1Cl)CC1(O)CCCCC1	.	-	.	.	.	-	.	.	.	.
COc1cc(NC(=O)c2oc3ccccc3c2C)ccc1NC(=O)c1ccco1	-	54.5	-	-	-	-	25.7	-	-	-
Cc1cccc(N2CCN(S(=O)(=O)c3ccc4[nH]c(=O)ccc4c3)CC2)c1C	-	61	-	-	-	-	35	-	-	-
O=C(O)CCCC[n+]1ccccc1	.	-	.	.	.	-	.	.	.	.
Cn1ncc(Cl)c1C(=O)N1CCN(S(=O)(=O)c2ccc(Cl)s2)CC1	-	-	-	-	-	-	.	.	.	.
Cc1noc(C)c1-c1ccc(C(=O)Nc2cccc(C(F)(F)F)c2)c2occc12	.	53	.	.	.	-	-	-	-	-
Nc1[nH]c(C(=O)c2ccc(Cl)cc2)c(-c2ccc(Br)cc2)c1C(=O)c1c[nH]c2ccc(F)cc12	.	-	.	.	.	-	.	.	.	.
O=C(Nc1ccccc1OC(F)F)c1ccc(S(=O)(=O)N2CCOCC2)cc1	-	-	-	-	-	-	.	.	.	.
CCCN1C(=O)c2n[nH]c(C)c2C1c1ccc(Br)cc1 (stereo not drawn)	.	-	.	.	.	-	.	.	.	.
COC(=O)C1=C(C)N(Cc2ccc(F)cc2)C(=S)NC1c1cccc(OC)c1 (stereo not drawn)	.	57	.	.	.	-	24	-	-	-
COc1ccccc1CN(C)C(=O)c1ccc(S(=O)(=O)Nc2c(C)n(C)n(-c3ccccc3)c2=O)cc1	-	50	-	.	-	-	-	-	-	-
Cc1ccc(-c2ccc(/C=N/N3C(=O)C4C5C=CC(C6CC56)C4C3=O)o2)c([N+](=O)[O-])c1 (stereo not drawn)	-	57.7	-	-	-	-	33.0	-	-	-
C[C@@H]1CN([C@@H](C)CO)C(=O)CCCn2nncc2CO[C@H]1CN(C)C(=O)Nc1ccccc1F	.	-	.	.	.	-	.	.	.	.
CCN(C[C@H]1N[C@@](CC)(C(=O)OC)[C@H]2C(=O)N(Cc3ccccc3)C(=O)[C@@H]12)C(=O)c1ccccc1	-	50	-	.	-	-	25	-	-	-
COc1ccc(CCn2c(C)cc(C(=O)CSc3nnnn3-c3ccccc3)c2C)cc1OC	-	49.6	-	-	-	-	-	-	12.5	-
CC1(C)OC(=O)C2=C(C[C@@H](C3CCCCC3)O[C@H]2c2ccccc2)O1	.	-	.	.	.	-	.	.	.	.
COC(=O)c1cc2c(c3c4cc(OC)ccc4n(S(=O)(=O)c4cccc(C)c4)c13)C(=O)N(Cc1ccc(C(F)(F)F)cc1)C2	.	-	.	.	.	-	.	.	.	.
O=C(CN1CCOCC1)Nc1ccc2c(c1)OCO2	-	-	-	-	-	-	.	.	.	.
CCC(C)n1c(NC(=O)c2ccccc2)c(C#N)c2nc3ccccc3nc21 (stereo not drawn)	-	54	-	-	-	-	28	-	-	-
CC(C)(C)[C@@H]1COC(=O)[C@H](Cc2ccc(F)cc2)C/C=C\C[C@H](CC(=O)N(CCO)Cc2ccccc2)C(=O)N1	-	50	-	.	-	-	-	-	-	-
SMILES	CHO parental Ca	TAAR1 antagonist	OX1R antag-1	GPR7 antagonist	OX1R antag-2	TAAR1 agonist	nonsel antag count	TAAR1 antag conf	Ga16 ag counter	TAAR1 ag counter
CC(C)c1ccc(NC(=O)N(CCc2nc3ccccc3[nH]2)C2CCCC2)cc1	-	54	-	-	-	-	30	-	-	-
O=C(Nc1ccc(-c2cn3ccsc3n2)cc1)c1ccc(F)c(S(=O)(=O)N2CCOCC2)c1	-	91	-	-	-	-	39	75	12	-
CCSc1nc2ccccc2c(=O)n1CCc1ccc(OC)c(OC)c1	-	61.2	-	-	-	-	29.8	-	-	-
O=C(NCc1ccccc1)C(Cc1ccccc1)NS(=O)(=O)c1cccc2nsnc12 (stereo not drawn)	-	-	-	-	-	-	.	.	.	.
Cc1ccc(OCC(=O)Nc2cccc(-c3nnc(-c4ccccc4)o3)c2)cc1	-	69	-	-	-	-	35	65	-	-
CC(C)Cn1c(/C=C/c2ccccc2)nc2ccccc21	-	-	-	-	-	-	.	.	.	.
COc1ccc(NC(=O)CSc2ncc(-c3ccc(F)cc3)n2Cc2ccco2)cc1	-	-	-	-	-	-	.	.	.	.
O=C(O)c1cc([N+](=O)[O-])ccc1NCCCc1ccccc1	-	-	-	.	-	-	.	.	.	.
O=C(Nc1cccc(/C=C/c2nc3ccccc3c(=O)[nH]2)c1)c1ccccc1Cl	-	67.8	-	-	-	-	30.2	-	11.8	-
C[C@H]1CN([C@@H](C)CO)S(=O)(=O)c2ccc(Br)cc2O[C@@H]1CN(C)C(=O)C1CCOCC1	.	-	.	.	.	-	.	.	.	.
CCC(C)Sc1cccc(-c2nc3ccc(C)cn3c2NC2CCCCC2)c1 (stereo not drawn)	-	57.4!	-	.	-	-	35.1	48.8	-	-
Cc1ccc(C)c(C(=O)Nc2ccncc2)c1	-	-	-	-	-	-	.	.	.	.
COc1cccc(-c2nc(N3CCCCC3C)c3ccccc3n2)c1O (stereo not drawn)	-	-	-	-	-	-	.	.	.	.
O=C(NCCc1ccccc1)c1cccc2c1C(=O)c1ccc(N3CCOCC3)cc1S2(=O)=O	-	50.5	-	.	-	-	23.8	-	-	-

High-throughput results as filed in PubChem.
